Assay results reported in ChEMBL document CHEMBL4138308, “Simultaneous Targeting of RGD-Integrins and Dual Murine Double Minute Proteins in Glioblastoma Multiforme” (J Med Chem, 2018).
Calls of active or inactive are those of the source. The calls are words filed in the database; no cut-off is given here.

Experiments:
Integrin alpha-V/beta-3 = Integrin alpha-V/beta-3 (Homo sapiens, UniProt P05106+P06756); test: Inhibition of vitronectin binding to human alphaVbeta3 integrin after 1 hr by ELISA; type: protein-complex assay
Outline: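 Plates coated overnight at 4 °C with vitronectin 1.0 μg/mL in carbonate buffer pH 9.6, blocked 1 h with TSB (Ca2+, Mg2+, Mn2+, 1% BSA). Soluble human αvβ3 (final 1.0 μg/mL) with inhibitor (final 0.128–400 nM) 1 h at room temperature; detection by anti-CD51/61 then peroxidase secondary, absorbance 405 nm. Duplicates; IC50 from curve inflection point; internal standard per plate.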

Integrin alpha-5/beta-1 = Integrin alpha-5/beta-1 (Homo sapiens, UniProt P05556+P08648); test: Inhibition of fibronectin binding to soluble alpha5beta1 integrin (unknown origin) after 1 hr by ELISA; type: protein-complex assay
Protein Mdm4 = target: T1, Protein Mdm4 (Homo sapiens, UniProt O15151); test: Displacement of p53 from MDM4 in human SHSY-5Y cells incubated for 10 mins by sandwich ELISA method; type: cell-based
T1 sequence (O15151 whole entry): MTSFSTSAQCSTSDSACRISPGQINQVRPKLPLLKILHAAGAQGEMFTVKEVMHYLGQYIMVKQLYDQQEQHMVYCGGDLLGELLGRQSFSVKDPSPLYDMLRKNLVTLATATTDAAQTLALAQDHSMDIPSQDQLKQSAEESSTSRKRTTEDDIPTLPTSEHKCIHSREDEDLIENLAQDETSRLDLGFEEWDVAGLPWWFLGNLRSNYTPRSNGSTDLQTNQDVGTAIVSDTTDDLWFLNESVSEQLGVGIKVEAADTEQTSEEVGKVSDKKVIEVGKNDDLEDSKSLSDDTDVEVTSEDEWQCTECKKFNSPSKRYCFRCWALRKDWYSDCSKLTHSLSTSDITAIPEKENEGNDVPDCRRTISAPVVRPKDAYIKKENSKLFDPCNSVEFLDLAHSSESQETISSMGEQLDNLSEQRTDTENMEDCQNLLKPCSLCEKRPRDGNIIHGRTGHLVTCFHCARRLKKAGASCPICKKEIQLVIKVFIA

U-87 MG [1] = test: Anti-invasive activity in human U87MG cells at 10 uM after 24 hrs by transwell assay; type: functional; settings: U-87MG ATCC
Outline: (§1)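 U87MG cells suspended in serum-free medium (60,000 cells), treated at 10 μM (each agent at 10 μM when combined), placed in upper chamber of Matrigel-coated (0.32 mg/mL) transwell; lower chamber RPMI with 10% FBS. Invasion 24 h at 37 °C; cells on lower membrane surface fixed with p-formaldehyde, crystal violet stained, counted in five random fields per filter. Mean ± SEM vs DMSO control.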

U-87 MG [2] = test: Anti-invasive activity in human U87MG cells at 10 uM after 24 hrs in presence of MDM4 inhibitor SJ-1722550 and alphaVbeta3 inhibitor cilengitide by transwell assay; type: functional, cell-based; settings: U-87MG ATCC; outline: as §1
U-87 MG [3] = test: Antiproliferative activity against human U87MG cells at 100 nM after 72 hrs by MTS assay; type: functional, cell-based; settings: U-87MG ATCC
Outline: (§2)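 Cells seeded ~5000 cells/cm2, after 24 h medium replaced with compound in DMSO (DMSO 1% v/v in controls), alone or in combination at 100 nM each, or concentration series (U87MG 1–100 nM). 72 h exposure; proliferation read by MTS, expressed as % of DMSO control (mean ± SEM, N = 3); IC50 from sigmoid dose–response fit.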

U-87 MG [4] = test: Antiproliferative activity against human U87MG cells at 100 nM after 72 hrs in presence of alphaVbeta3 inhibitor cilengitide by MTS assay; type: functional, cell-based; settings: U-87MG ATCC; outline: as §2
U-87 MG [5] = test: Antiproliferative activity against human U87MG cells at 100 nM after 72 hrs in presence of alphaVbeta3 inhibitor cilengitide and MDM4 inhibitor SJ-1722550 by MTS assay; type: functional, cell-based; settings: U-87MG ATCC; outline: as §2
[6] = target: E3 ubiquitin-protein ligase Mdm2 (Homo sapiens, UniProt Q00987); test: Displacement of p53 from MDM2 in human U87MG cells incubated for 10 mins by sandwich ELISA method; type: cell-based
Sequence of E3 ubiquitin-protein ligase Mdm2 (Q00987 whole entry): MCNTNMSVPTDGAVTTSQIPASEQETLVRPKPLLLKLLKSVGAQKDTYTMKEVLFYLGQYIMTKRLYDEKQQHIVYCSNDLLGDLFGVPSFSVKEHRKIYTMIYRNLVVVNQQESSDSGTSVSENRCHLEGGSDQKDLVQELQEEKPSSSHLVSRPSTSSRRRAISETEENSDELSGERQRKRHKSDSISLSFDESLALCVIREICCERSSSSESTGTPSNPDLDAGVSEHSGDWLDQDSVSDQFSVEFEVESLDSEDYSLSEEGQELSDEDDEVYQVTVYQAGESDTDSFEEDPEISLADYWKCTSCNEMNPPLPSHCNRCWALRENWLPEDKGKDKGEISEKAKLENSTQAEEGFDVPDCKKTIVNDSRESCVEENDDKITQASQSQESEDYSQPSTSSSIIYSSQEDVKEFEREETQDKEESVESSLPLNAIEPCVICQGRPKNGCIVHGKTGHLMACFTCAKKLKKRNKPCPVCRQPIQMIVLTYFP

Sequence of Integrin alpha-V/beta-3 (P05106 27-788 limits assumed): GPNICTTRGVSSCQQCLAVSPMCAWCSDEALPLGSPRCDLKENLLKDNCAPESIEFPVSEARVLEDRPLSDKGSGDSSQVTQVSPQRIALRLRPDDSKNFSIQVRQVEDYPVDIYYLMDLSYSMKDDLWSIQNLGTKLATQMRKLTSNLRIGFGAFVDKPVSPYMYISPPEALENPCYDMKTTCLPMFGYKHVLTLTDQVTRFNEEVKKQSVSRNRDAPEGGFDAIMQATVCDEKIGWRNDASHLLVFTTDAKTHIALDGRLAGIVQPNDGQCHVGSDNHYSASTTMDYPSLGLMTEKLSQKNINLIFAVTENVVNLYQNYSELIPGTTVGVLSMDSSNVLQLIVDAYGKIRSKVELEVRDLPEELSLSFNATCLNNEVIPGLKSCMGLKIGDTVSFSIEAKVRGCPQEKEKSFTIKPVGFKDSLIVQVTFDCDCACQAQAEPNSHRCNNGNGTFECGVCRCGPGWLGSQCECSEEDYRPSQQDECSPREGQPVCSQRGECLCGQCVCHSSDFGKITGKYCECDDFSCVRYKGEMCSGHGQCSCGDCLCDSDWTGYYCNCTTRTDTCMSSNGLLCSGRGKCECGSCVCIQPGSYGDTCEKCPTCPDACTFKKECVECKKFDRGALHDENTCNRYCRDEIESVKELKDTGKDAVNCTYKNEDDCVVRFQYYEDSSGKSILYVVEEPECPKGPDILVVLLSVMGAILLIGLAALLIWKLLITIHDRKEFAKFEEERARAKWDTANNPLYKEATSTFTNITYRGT
Sequence of Integrin alpha-V/beta-3 (P06756 31-889 limits assumed): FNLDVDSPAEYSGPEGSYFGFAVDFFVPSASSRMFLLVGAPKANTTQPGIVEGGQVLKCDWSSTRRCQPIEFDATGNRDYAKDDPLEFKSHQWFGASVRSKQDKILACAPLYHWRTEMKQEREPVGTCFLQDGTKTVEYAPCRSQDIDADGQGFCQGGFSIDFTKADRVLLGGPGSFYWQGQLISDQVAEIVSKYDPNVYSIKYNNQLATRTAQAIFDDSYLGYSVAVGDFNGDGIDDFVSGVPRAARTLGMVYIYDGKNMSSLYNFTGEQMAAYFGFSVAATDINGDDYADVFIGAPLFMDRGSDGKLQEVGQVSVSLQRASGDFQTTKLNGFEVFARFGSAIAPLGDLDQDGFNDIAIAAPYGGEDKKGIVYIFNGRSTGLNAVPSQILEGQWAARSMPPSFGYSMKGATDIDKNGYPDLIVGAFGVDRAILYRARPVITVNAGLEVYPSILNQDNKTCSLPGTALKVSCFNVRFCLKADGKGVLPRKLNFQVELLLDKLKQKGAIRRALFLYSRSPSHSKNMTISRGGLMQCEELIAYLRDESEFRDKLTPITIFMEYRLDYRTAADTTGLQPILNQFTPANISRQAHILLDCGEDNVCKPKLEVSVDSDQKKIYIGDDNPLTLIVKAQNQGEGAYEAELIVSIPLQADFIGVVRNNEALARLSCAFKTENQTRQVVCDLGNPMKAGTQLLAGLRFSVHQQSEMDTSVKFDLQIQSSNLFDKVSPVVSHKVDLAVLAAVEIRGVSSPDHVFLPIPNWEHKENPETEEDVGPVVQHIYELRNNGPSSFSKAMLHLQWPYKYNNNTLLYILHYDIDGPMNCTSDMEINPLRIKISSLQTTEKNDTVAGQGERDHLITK
Sequence of Integrin alpha-V/beta-3 (P06756 891-1048 limits assumed): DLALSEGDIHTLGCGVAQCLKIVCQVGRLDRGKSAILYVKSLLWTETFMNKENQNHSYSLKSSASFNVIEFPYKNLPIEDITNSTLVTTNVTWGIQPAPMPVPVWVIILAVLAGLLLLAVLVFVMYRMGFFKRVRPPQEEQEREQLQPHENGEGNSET
Sequence of Integrin alpha-5/beta-1 (P05556 21-798 limits assumed): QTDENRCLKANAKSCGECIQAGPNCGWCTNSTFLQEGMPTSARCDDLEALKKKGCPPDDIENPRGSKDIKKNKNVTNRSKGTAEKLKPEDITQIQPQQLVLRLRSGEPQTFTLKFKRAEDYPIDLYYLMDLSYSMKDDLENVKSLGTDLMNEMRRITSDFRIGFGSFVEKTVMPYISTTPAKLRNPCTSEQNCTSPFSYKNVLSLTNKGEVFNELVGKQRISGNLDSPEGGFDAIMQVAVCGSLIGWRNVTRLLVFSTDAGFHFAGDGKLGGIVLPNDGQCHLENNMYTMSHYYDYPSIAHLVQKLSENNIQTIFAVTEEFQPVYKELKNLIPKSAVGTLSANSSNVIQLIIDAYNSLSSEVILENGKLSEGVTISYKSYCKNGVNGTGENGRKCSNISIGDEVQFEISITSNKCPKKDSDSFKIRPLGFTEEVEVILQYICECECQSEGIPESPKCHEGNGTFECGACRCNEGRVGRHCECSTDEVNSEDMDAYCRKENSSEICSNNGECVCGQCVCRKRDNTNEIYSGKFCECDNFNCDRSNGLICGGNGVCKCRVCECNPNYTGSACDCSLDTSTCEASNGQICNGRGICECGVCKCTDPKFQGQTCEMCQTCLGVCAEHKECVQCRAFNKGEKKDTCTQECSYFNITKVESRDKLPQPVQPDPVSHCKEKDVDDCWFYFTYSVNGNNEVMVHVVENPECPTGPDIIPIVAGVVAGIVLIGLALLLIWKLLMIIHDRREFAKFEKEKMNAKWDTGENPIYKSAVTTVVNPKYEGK
Sequence of Integrin alpha-5/beta-1 (P08648 42-894 limits assumed): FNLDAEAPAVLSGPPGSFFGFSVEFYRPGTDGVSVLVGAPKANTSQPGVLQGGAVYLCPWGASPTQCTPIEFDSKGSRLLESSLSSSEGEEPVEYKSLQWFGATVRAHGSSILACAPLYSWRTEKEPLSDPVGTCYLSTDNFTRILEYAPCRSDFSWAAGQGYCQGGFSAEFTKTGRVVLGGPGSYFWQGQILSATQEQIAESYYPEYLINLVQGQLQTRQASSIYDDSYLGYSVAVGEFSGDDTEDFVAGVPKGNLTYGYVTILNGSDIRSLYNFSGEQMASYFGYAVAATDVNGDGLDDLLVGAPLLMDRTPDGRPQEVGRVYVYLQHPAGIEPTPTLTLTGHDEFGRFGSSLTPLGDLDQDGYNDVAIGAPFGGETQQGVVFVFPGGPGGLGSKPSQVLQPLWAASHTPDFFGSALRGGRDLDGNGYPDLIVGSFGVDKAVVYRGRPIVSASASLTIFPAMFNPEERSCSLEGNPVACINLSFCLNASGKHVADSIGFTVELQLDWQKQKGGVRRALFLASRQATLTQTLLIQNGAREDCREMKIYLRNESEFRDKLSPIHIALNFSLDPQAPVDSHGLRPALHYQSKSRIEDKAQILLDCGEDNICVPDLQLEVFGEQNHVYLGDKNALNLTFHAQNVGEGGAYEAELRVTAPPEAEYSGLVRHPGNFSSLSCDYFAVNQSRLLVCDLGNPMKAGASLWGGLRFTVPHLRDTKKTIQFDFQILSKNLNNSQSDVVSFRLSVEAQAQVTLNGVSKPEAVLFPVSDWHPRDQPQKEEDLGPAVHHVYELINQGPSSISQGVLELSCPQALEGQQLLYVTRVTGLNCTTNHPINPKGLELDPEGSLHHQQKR
Sequence of Integrin alpha-5/beta-1 (P08648 895-1049 limits assumed): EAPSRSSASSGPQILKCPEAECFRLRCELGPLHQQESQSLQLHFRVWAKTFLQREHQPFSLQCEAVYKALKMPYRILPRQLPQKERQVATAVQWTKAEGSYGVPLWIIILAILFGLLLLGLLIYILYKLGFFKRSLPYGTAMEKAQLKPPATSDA

COc1ccc(CNC(=O)[C@H](CC(=O)O)NC(=O)CNC(=O)c2cccc(NC(=N)N)c2)cc1
IC50 (Integrin alpha-V/beta-3): 1.2 nM | IC50 (Integrin alpha-5/beta-1): 40 nM | IC50 (Protein Mdm4): > 1000 nM

COc1ccc(C2=N[C@H](c3ccc(Cl)cc3)[C@H](c3ccc(Cl)cc3)N2C(=O)N2CCNC(=O)C2)c(OC(C)C)c1
Activity (U-87 MG [1]): inactive | Activity (U-87 MG [2]): Active | Activity (U-87 MG [3]): inactive | Activity (U-87 MG [4]): Active | Activity (U-87 MG [5]): Active

N=C(N)Nc1cccc(C(=O)NCC(=O)N[C@@H](CC(=O)O)C(=O)NCCc2c[nH]c3ccccc23)c1
IC50 (Integrin alpha-V/beta-3): 4 nM | IC50 (Integrin alpha-5/beta-1): 36 nM | IC50 (Protein Mdm4): > 1000 nM

N=C(N)Nc1cccc(C(=O)NCC(=O)N[C@@H](CC(=O)O)C(=O)NCC(c2ccccc2)c2ccccc2)c1
IC50 (Integrin alpha-V/beta-3): 0.91 nM | IC50 (Integrin alpha-5/beta-1): 22 nM | IC50 [6]: > 1000 nM

N=C(N)Nc1cccc(C(=O)NCC(=O)N[C@@H](CC(=O)O)C(=O)NCc2ccc(-c3ccccc3)cc2)c1
IC50 (Integrin alpha-V/beta-3): 1.7 nM | IC50 (Integrin alpha-5/beta-1): 41 nM | IC50 (Protein Mdm4): > 1000 nM

N=C(N)Nc1cccc(C(=O)NCC(=O)N[C@@H](CC(=O)O)C(=O)Nc2ccccc2)c1
IC50 (Integrin alpha-V/beta-3): 0.21 nM | IC50 (Integrin alpha-5/beta-1): 13 nM | IC50 [6]: > 1000 nM | IC50 (Protein Mdm4): > 1000 nM

N=C(N)Nc1cccc(C(=O)NCC(=O)N[C@@H](CC(=O)O)C(=O)NCc2cccc(-c3ccccc3)c2)c1
IC50 (Integrin alpha-V/beta-3): 1.2 nM | IC50 (Integrin alpha-5/beta-1): 18 nM | IC50 (Protein Mdm4): > 1000 nM

N=C(N)Nc1cccc(C(=O)NCC(=O)N[C@@H](CC(=O)O)C(=O)Nc2cccc3ccccc23)c1
IC50 (Integrin alpha-V/beta-3): 4.5 nM | IC50 (Integrin alpha-5/beta-1): 22 nM

N=C(N)Nc1cccc(C(=O)NCC(=O)N[C@@H](CC(=O)O)C(=O)NCc2ccccc2)c1
IC50 (Integrin alpha-V/beta-3): 0.79 nM | IC50 (Integrin alpha-5/beta-1): 31 nM | IC50 [6]: > 1000 nM
